From ChEMBL document CHEMBL4041535, “Rational design, synthesis and in vitro evaluation of novel exo-methylene butyrolactone salicyloylamide as NF-κB inhibitor” (Bioorg Med Chem Lett, 2017)
Activity calls are given as the source filed them. The rule behind the calls is not given here.

Experiments:
[1] = molecular target: Transcription factor p65 (Mus musculus) (UniProt Q04207); assay: Inhibition of kappaB DNA binding to NFkappaB p65 in LPS-stimulated mouse RAW264.7 nuclear extract at 3 to 10 ug/ml after 15 mins by colorimetric method
Method in brief: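 RAW264.7 cells stimulated with LPS 2 h to accumulate nuclear NF-κB. Nuclear extract prepared; compound added directly to extract. p65-κB DNA binding read with TransAM NF-κB p65 kit. Mean ± SD of 3 independent experiments.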

[2] = molecular target: Transcription factor p65 (Mus musculus) (UniProt Q04207); assay: Inhibition of LPS-induced NFkappaB p65 activation in mouse RAW264.7 cells at 0.3 to 1 ug/ml preincubated for 30 mins followed by LPS addition measured after 2 hrs by kappaB DNA binding based colorimetric method; format: cell-based
Method in brief: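 RAW264.7 cells given compound 30 min before LPS, stimulated 2 h. Nuclear extract prepared. p65 binding measured on κB DNA-coated dish with labeled p65 antibody (TransAM kit). Mean ± SD of 3 independent experiments.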

[3] = molecular target: Transcription factor p65 (Mus musculus) (UniProt Q04207); assay: Inhibition of LPS-induced NFkappaB p65-mediated iNOS induction in mouse RAW264.7 cells assessed as reduction in NO production at 0.3 to 10 ug/ml preincubated for 30 mins followed by LPS addition measured after 24 hrs by Griess assay; format: cell-based
Method in brief: (§1)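 RAW264.7 cells given compound 30 min before LPS, then incubated 24 h. Nitrite in medium measured by Griess assay. Mean ± SD of 3 determinations.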

[4] = molecular target: Transcription factor p65 (Homo sapiens) (UniProt Q04206); assay: Inhibition of constitutively activated NFkappaB p65 in human ES2 cells at 3 to 10 ug/ml after 2 hrs by kappaB DNA binding based colorimetric method; format: cell-based
Method in brief: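 ES-2 cells exposed to compound 2 h. Nuclear extract prepared. p65 binding to κB DNA-coated dish detected with labeled p65 antibody.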

ES2 [5] = assay: Anti-invasive activity against human ES2 cells at 1 to 10 ug/ml after 24 hrs by Diff-Quick staining based matrigel chamber assay; format: functional, cell-based
Method in brief: (§2)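 ES-2 ovarian clear cell carcinoma cells exposed to compound 24 h; invasion through Matrigel chamber. Mean ± SD of 4 fields.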

[6] = Chemical stability in PBS at 100 ug/ml up to 12 hrs at 37 degC by HPLC analysis; format: physicochemical; conditions: buffer
Method in brief: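 Compound dissolved in PBS at 100 µg/ml, held at 37 °C for 0, 30 min, 1, 2, 6, 12 h. Extracted into ethyl acetate, dried, then quantified by HPLC. Column: ODS at 40 °C. Mobile phase: acetonitrile/0.1% ammonium acetate (22:78), 0.3 mL/min. UV detection at 254 nm. Mean ± SD of 3 determinations.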

RAW264.7 = assay: Cytotoxicity against mouse RAW264.7 cells assessed as reduction in cell viability up to 1 ug/ml after 24 hrs by MTT assay; format: cell-based; conditions: raw264.7, 24 h
Method in brief: (§3)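 Cells treated with compound 24 h; viability by MTT. Mean ± SD of 3 determinations.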

[7] = molecular target: Transcription factor p65 (Mus musculus) (UniProt Q04207); assay: Inhibition of LPS-induced NFkappaB p65-mediated iNOS induction in mouse RAW264.7 cells assessed as reduction in NO production preincubated for 30 mins followed by LPS addition measured after 24 hrs by Griess assay; format: cell-based; method in brief: as §1
[8] = molecular target: Transcription factor p65 (Mus musculus) (UniProt Q04207); assay: Inhibition of LPS-induced NFkappaB p65-mediated iNOS mRNA expression in mouse RAW264.7 cells at 0.1 to 1 ug/ml preincubated for 30 mins followed by LPS addition measured after 24 hrs by qPCR method; format: cell-based
Method in brief: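 RAW264.7 cells incubated with compound plus LPS 24 h; iNOS mRNA detected by semi-quantitative PCR.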

[9] = molecular target: Transcription factor p65 (Mus musculus) (UniProt Q04207); assay: Inhibition of LPS-induced NFkappaB p65-mediated IL-6 secretion in mouse RAW264.7 cells at 0.1 to 1 ug/ml preincubated for 30 mins followed by LPS addition measured after 24 hrs by ELISA; format: cell-based
Method in brief: (§4)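 RAW264.7 cells given compound 30 min before LPS, then incubated 24 h. IL-6, IL-1β, TNF-α in medium quantified by ELISA. Mean ± SD of 3 determinations.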

[10] = molecular target: Transcription factor p65 (Mus musculus) (UniProt Q04207); assay: Inhibition of LPS-induced NFkappaB p65-mediated IL-1beta secretion in mouse RAW264.7 cells at 0.1 to 1 ug/ml preincubated for 30 mins followed by LPS addition measured after 24 hrs by ELISA; format: cell-based; method in brief: as §4
[11] = molecular target: Transcription factor p65 (Mus musculus) (UniProt Q04207); assay: Inhibition of LPS-induced NFkappaB p65-mediated TNF-alpha secretion in mouse RAW264.7 cells at 0.1 to 1 ug/ml preincubated for 30 mins followed by LPS addition measured after 24 hrs by ELISA; format: cell-based; method in brief: as §4
[12] = molecular target: Transcription factor p65 (Homo sapiens) (UniProt Q04206); assay: Inhibition of kappaB DNA binding to NFkappaB p65 in human ES2 nuclear extract at 3 to 10 ug/ml after 15 mins by colorimetric method
Method in brief: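 Compound added directly to ES-2 nuclear extract. p65 binding to κB DNA-coated dish detected with labeled p65 antibody. Mean ± SD of 3 independent experiments.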

[13] = Cytotoxicity against human ES2 cells assessed as reduction in cell viability up to 30 ug/ml after 24 hrs by MTT assay; format: cell-based; conditions: es2, 24 h; method in brief: as §3
ES2 [14] = assay: Antimigratory activity against human ES2 cells at 1 to 10 ug/ml after 24 hrs by radius 96-well migration assay; format: functional, cell-based
Method in brief: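 ES-2 cells treated 24 h; migration read by Radius 96-well cell migration assay. Mean ± SD of 3 determinations.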

ES2 [15] = assay: Anti-invasive activity against human ES2 cells at 0.1 to 0.3 ug/ml after 24 hrs by Diff-Quick staining based matrigel chamber assay; format: functional, cell-based; method in brief: as §2
[16] = molecular target: Transcription factor p65 (Homo sapiens) (UniProt Q04206); assay: Inhibition of NFkappaB p65 in human ES2 cells assessed as reduction in MMP2 secretion at 3 to 10 ug/ml after 24 hrs by ELISA; format: cell-based
Method in brief: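 ES-2 cells incubated with compound 24 h; secreted MMP-2 in medium by ELISA. Mean ± SD of 3 determinations.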

[17] = molecular target: Transcription factor p65 (Homo sapiens) (UniProt Q04206); assay: Inhibition of NFkappaB p65 in human ES2 cells assessed as reduction in MMP2 mRNA expression at 0.1 to 1 ug/ml after 24 hrs by qPCR method; format: cell-based
Method in brief: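 ES-2 cells incubated with compound 24 h; MMP-2 mRNA detected by semi-quantitative PCR.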

[18] = molecular target: Transcription factor p65 (Mus musculus) (UniProt Q04207); assay: Inhibition of LPS-induced NFkappaB p65-mediated iNOS induction in mouse RAW264.7 cells assessed as reduction in NO production at 1 ug/ml using 12 hrs PBS incubated compound preincubated for 30 mins with cells followed by LPS addition measured after 24 hrs by Griess assay; format: cell-based
Method in brief: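 Compound pre-incubated in PBS at 100 µg/ml, then added to RAW264.7 cells to give 1 µg/ml. LPS 10 ng/ml added 30 min later, 24 h. NO by Griess assay. Mean ± SD of 3 determinations.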

Sequence of Transcription factor p65 (Homo sapiens) (Q04206 whole entry): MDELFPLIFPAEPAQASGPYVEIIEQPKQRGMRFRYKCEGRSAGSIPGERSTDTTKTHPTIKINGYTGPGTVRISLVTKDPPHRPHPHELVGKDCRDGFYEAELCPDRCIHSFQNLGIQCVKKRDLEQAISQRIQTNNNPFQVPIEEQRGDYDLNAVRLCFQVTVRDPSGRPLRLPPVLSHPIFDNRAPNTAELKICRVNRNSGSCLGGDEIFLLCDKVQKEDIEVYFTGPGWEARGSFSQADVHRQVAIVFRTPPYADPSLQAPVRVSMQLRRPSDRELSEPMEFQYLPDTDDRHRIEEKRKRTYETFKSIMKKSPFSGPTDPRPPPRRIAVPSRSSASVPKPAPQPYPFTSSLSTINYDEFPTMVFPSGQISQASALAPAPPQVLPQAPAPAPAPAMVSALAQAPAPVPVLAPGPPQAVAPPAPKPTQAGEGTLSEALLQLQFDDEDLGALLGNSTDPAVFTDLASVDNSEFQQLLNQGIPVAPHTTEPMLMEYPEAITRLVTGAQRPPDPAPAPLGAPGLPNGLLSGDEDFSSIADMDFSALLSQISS
Sequence of Transcription factor p65 (Mus musculus) (Q04207 whole entry): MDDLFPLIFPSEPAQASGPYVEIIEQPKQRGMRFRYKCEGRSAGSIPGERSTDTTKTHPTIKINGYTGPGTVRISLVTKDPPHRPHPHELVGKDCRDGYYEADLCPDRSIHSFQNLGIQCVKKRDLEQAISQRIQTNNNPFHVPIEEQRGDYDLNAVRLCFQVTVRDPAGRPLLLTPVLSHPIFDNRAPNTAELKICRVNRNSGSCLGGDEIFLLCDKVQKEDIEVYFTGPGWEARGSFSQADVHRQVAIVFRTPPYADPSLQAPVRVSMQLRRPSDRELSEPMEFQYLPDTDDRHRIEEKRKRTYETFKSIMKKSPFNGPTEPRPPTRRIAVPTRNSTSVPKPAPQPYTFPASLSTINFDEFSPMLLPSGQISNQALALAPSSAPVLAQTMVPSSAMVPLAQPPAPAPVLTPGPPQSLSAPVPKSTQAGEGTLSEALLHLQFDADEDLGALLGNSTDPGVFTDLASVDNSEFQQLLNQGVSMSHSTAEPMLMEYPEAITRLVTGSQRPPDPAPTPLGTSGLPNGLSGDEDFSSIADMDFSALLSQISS

inhibition [1] | inhibition [2] | inhibition [3] | inhibition [4] | Stability [6] | inhibition [7] | inhibition [8] | inhibition [9] | inhibition [10] | inhibition [11] | inhibition [12] | inhibition [16] | inhibition [17] | inhibition [18] | SMILES | inhibition (ES2 [5]) | Activity (RAW264.7) | Activity [13] | inhibition (ES2 [14]) | inhibition (ES2 [15])
Active | Active | Active | Active | Unstable | – | – | – | – | – | – | – | – | – | O=C(NC1=CC(=O)[C@H]2O[C@H]2[C@H]1O)c1ccccc1O [DEHYDROXYMETHYLEPOXYQUINOMICIN] | Active | – | – | – | –
Active | Active | – | Active | Stable | Dose-dependent effect | Active | Active | Active | Active | Active | Active | Active | Active | C=C1C(=O)OC[C@H]1NC(=O)c1ccccc1O | – | Non-Toxic | Non-Toxic | Active | Active
